# Hits are enriched below; roughly 2% of the tested compounds scored in any of these assays.
# Xi reactivation: activators of inactive X chromosome reactivation, primary screen, imaging, XiGFP fibroblasts, GFP high-content imaging, set 2; AID 743238, 2013; activation, % at 7.58 µM; 360,000 tested, 0.055% active; XiGFP mouse fibroblasts, % GFP-positive cells imaging, 3 d; cells co-treated with 5-aza-dC sensitizer; scaled so ellipticine positive control = 100%;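 active means mean normalized replicate activation at least 10% and every replicate at or above 10%; inconclusive means only one of the two criteria met; inactive means mean below 10% and not all replicates reach 10%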;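 further: 0% = median of on-plate neutral control wells and 100% = ellipticine 6 µM median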
#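 assay system = SV40-immortalized XiGFP fibroblast cells, line 68-5-11 | buffer or medium = DMEM plus 5-aza-dC sensitizer | doses = single-point pinned compound dosing | times = 3-day compound exposure, then 15 min fixation at room temperature | benchmarks = positive control ellipticine, 6 µM final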
# E-sel inducer: E-selectin induction in HUVECs, primary screen, imaging, HUVEC, immunofluorescence imaging, single point. P16581. normalized: neutral wells 0, TNF-alpha wells 100. activation, % at 7.58 µM. 260,000 tested, 0.37% active;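 active means mean E-selectin-positive cell signal at least 10% of the positive control, reached in at least 60% of replicates, without over 20% cell loss; inconclusive means no rule given, readout overlaps actives, possibly toxicity-flagged; inactive means the rest, including those meeting only one limit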
#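 Test system: HUVEC | Signal: Immunofluorescence imaging | Read-out: Percent E-selectin-positive cells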
# RAD52 anneal inh: RAD52 DNA annealing inhibitors, primary screen, biochemical, FRET, single point, set 2. DNA repair protein RAD52 homolog (Homo sapiens), P43351. recombinant RAD52 DNA annealing, FRET fluorescence. inhibition, % at 18.7 µM. 360,000 tested, 0.46% active;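 active means every replicate showing at least 50% inhibition; inconclusive means mean inhibition at least 50% but not in every replicate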
# Target sequence (P43351 whole entry, looked up): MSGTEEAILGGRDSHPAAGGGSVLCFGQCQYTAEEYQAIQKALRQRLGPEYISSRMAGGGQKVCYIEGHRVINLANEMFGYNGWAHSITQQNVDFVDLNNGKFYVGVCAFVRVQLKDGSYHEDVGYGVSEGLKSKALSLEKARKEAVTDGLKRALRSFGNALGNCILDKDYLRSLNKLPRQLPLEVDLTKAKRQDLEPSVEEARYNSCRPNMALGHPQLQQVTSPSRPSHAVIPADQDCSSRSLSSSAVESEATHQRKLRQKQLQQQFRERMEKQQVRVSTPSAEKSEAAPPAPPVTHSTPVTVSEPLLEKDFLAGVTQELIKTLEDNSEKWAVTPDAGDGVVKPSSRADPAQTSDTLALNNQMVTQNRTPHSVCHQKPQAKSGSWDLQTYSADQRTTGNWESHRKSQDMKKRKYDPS
# PglD inh: C. jejuni PglD acetyltransferase inhibitors, primary screen, biochemical, DTNB colorimetric, single point; UDP-N-acetylbacillosamine N-acetyltransferase PglD (Campylobacter jejuni); purified PglD enzyme, DTNB colorimetric CoA detection; inhibition, % at 12.5 µM; 360,000 tested, 0.098% active; AID 602405, 2012; in the data active means inhibition above about 16%, passing the limit was not always enough; inconclusive means no clear call, values can overlap the other calls
# rRNA inh HTS: reduced GFP signal of wild-type E. coli, primary screen, bacterial rRNA inhibitor project, GFP/RFP fluorescence, OD600, single point; E. coli WT GFP vs humanized-ribosome RFP mutants, 24 h; active compounds read low; DMSO median 0, no signal -100; GFP signal change (wild-type ribosome), % (no concentration beside the values); 350,000 tested, 1.6% active; AID 720706, 2013;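 active means significant combined selectivity score with lowered wild-type GFP, culture density cut under 30%, mutant RFP and density less affected; inactive means any of these conditions unmet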
# RAD54 branch: inhibitors of human RAD54 branch migration, primary screen, biochemical, fluorescence, single point; DNA repair and recombination protein RAD54-like (Homo sapiens), Q92698; RAD54 Holliday junction branch migration, FAM/BHQ fluorescence; inhibition, % at 10.4 µM; 360,000 tested, 0.14% active; AID 602329, 2012;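 active means mean normalized replicate activity at least 40 and at least half of replicates scoring 40 or more; inconclusive means only one of the two criteria met; inactive means mean below 40 and under half of replicates reaching 40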;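 further: 0% = median of neutral control wells and 100% = median of positive control wells; inhibitors cause a drop in the FAM fluorescence signal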
# PglD confirm: PglD acetyltransferase inhibitors, confirmation, biochemical, DTNB absorbance, single point, cherry-picked samples | shares compounds with PglD inh | Purified C. jejuni PglD, DTNB absorbance 412 nm | inhibition, % at 20 µM | 320 tested, under 10 active | AID 743156, 2013;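 active means mean inhibition across replicates of at least 20% with every single replicate also at 20% or more; inconclusive means mean inhibition at least 20% but some replicate falls below 20%; inactive means mean inhibition under 20% and not all replicates reach it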;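 further: initial rate of CoA release by acetyl transfer from AcCoA to the UDP-4-amino sugar; 0% = median of neutral control wells and 100% = median of positive control wells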
# An asterisk follows results filed as active; ? = inconclusive; / = no result shown; ! = not active in a repeat.
SMILES,Xi reactivation,E-sel inducer,RAD52 anneal inh,PglD inh,rRNA inh HTS,RAD54 branch,PglD confirm
O=C(CSc1nnc(-c2ccncc2)n1Cc1ccccc1)Nc1nccs1,/,/,/,48*,/,4,2
CC(C)Oc1cc(F)ccc1-c1cc(C(=O)NCC2CCCCC2)[nH]n1,0,0,-11,23*,-21,4,12
COC(=O)c1sc(C(F)(F)F)c(-c2ccccc2)c1S(=O)(=O)N1CCOCC1,0,/,-9,-10,/,-2,/
COc1ccc(CCCNC(=O)C2(C)Cc3c(-c4ccc5c(c4)OCO5)ccnc3O2)cc1 (stereo unspecified),2,1,-9,22*,-12,1,0
N#Cc1cnn2cc(-c3ncc(C(F)(F)F)cc3Cl)cnc12,/,/,/,47*,/,10,-2
Cc1ccc(S(=O)(=O)N2C[C@@H](O)COC[C@@H]3O[C@H](CC(=O)NCC4CCCCC4)CC[C@H]32)cc1,0,0,27,-2,0,-2,/
CC(C)(C)C1CCc2[nH]c3ccccc3c(=O)c2C1 (stereo unspecified),/,/,/,28*,/,-7,-2
CSCCC(NS(=O)(=O)c1ccccc1)C(=O)OCc1nc2ccsc2c(=O)[nH]1 (stereo unspecified),0,/,-7,2,2,-5,/
C[C@@H]1CN([C@@H](C)CO)C(=O)c2cc(NC(=O)Cn3cnnn3)ccc2O[C@@H]1CN(C)Cc1ccc(C(=O)Nc2ccccc2N)cc1,0,0,-14,0,0,2,/
CCn1c(SCC(=O)Nc2ccc3c(c2)OCCO3)nnc1-c1ccccn1,/,/,/,76*,/,-4,-4
Cc1noc(C)c1NC(=O)N(C)C[C@H]1Oc2ccc(NC(=O)CCC(F)(F)F)cc2CC(=O)N([C@H](C)CO)C[C@H]1C,-1,0,9,-1,1,2,/
C[C@H](CO)N1C[C@H](C)[C@H](CN(C)CC2CC2)Oc2ccc(NC(=O)CCN3CCOCC3)cc2CC1=O,-1,0,8,-3,0,1,/
CC(=O)NCC(=O)OCC(=O)c1ccc(Cl)cc1,0,/,-3,26*,2,5,4
CCCCn1c(SCC(=O)N2CCCCC2)nc2cc(S(N)(=O)=O)ccc21,/,/,/,45*,/,-1,2
CCOC(=O)c1sc(N(Cc2ccccc2)C(=O)CSc2ncn[nH]2)nc1C,/,/,/,21*,/,6,0
Cn1ncc(C(=O)Nc2ccc(OC(F)(F)F)cc2)c1-n1cccc1,0,0,-2,21*,2,-6,-5
Cc1ccc(N(CC(=O)NC(C)c2ccccc2)S(=O)(=O)c2c(C)noc2C)cc1 (stereo unspecified),0,0,7,27*,-1,-4,-5
CCOC(=O)Cc1nn(Cc2ccc(Cl)cc2)c(=O)c2ccccc12,1,/,5,-9,4,-1,/
Cn1nc([N+](=O)[O-])nc1N1CCOCC1,0,/,/,21*,/,-7,1
C[C@H]1CN([C@@H](C)CO)C(=O)c2cc(NS(=O)(=O)c3cccs3)ccc2O[C@@H]1CN(C)S(C)(=O)=O,0,-2,-4,-7,0,3,/
Cc1ccc2cc(C3CC(c4ccco4)=NN3C(=O)CCCC(=O)O)c(Cl)nc2c1 (stereo unspecified),0,1,-1,34*,10,1,2
Cc1noc(C)c1NC(=O)Nc1ccc2c(c1)C(=O)N([C@@H](C)CO)C[C@H](C)[C@@H](CN(C)Cc1ccc(C(F)(F)F)cc1)OCCCC[C@@H](C)O2,-1,0,-3,2,1,-1,/
CCOC(=O)CNC(=S)N(Cc1ccccc1)Cc1cccnc1,0,-1,-8,32*,-6,-2,1
Cc1noc(C)c1S(=O)(=O)Nc1ccc2c(c1)CC(=O)N([C@H](C)CO)C[C@@H](C)[C@H](CN(C)S(=O)(=O)c1cccs1)O2,-1,0,1,-3,0,-9,/
C[C@@H]1CN([C@H](C)CO)C(=O)c2cc(NS(=O)(=O)c3ccccc3)ccc2O[C@H]1CN(C)Cc1ccc(-c2ccccc2)cc1,0,0,-17,-2,-2,-2,/
SMILES,Xi reactivation,E-sel inducer,RAD52 anneal inh,PglD inh,rRNA inh HTS,RAD54 branch,PglD confirm
C[C@@H]1CN([C@@H](C)CO)C(=O)c2cccc(NC(=O)C3CCCCC3)c2O[C@@H]1CN(C)Cc1ccncc1,0,0,2,-3,-4,-3,/
O=C(NC1CCS(=O)(=O)C1)/C(=C/c1ccc(Cl)cc1)NC(=O)c1ccccc1 (stereo unspecified),0,/,-22,76*,7,3,-5
Cn1c(CC(=O)Nc2ccccc2Cl)nnc1SCC(=O)Nc1nncs1,1,0,-10,26*,6,-1,13
CCCCNC(=O)Nc1nnc(-c2ccccc2)o1,/,/,/,39*,/,-16,2
C#CC1CCCCC1NC(=O)Nc1cnccc1C(F)(F)F (stereo unspecified),0,/,-14,20*,9,0,-2
Cc1nnc(N2C(=O)c3ccc(Br)cc3C2=O)s1,0,/,0,22*,11,1,2
N#Cc1ccc(-c2ccc([C@H]3[C@H](CO)N4C(=O)CN(C(=O)C5CC5)C[C@@H]34)cc2)cc1,0,0,-1,/,-1,/,/
COc1ccccc1C#Cc1cnc2c(c1)C(=O)N([C@H](C)CO)C[C@@H](C)[C@H](CN(C)C(=O)CN(C)C)O2,-1,0,40,2,4,7,/
COc1ccc(-c2cc(-c3ccc(OC)cc3)[nH]n2)cc1,/,/,/,32*,/,0,-4
CCc1ccc(/C=C2\SC(=S)N(CCCC(=O)Nc3cc(C)on3)C2=O)cc1,0,0,-24,21*,/,2,-2
Oc1ccccc1/C=N/N1CCN(c2ccccn2)CC1,0,2,-5,/,1,/,/
COc1ccc(-c2n[nH]c(=S)n2N)c(OC)c1,0,/,-11,21*,18,-1,-1
COC(CNc1cc(=O)oc2ccccc12)OC,/,/,/,23*,/,6,1
